Test results reported in ChEMBL document CHEMBL4813940, “Design, synthesis and biological evaluation of novel benzoxaborole derivatives as potent PDE4 inhibitors for topical treatment of atopic dermatitis” (Eur J Med Chem, 2021).
Each block holds one molecule with its values, some of them ahead of it.

How the values were obtained:
[1] = target: T1, 3',5'-cyclic-AMP phosphodiesterase 4B (Homo sapiens, UniProt Q07343); assay: Inhibition of PDE4B (unknown origin) assessed as hydrolysis of [3H]-cGMP into [3H]-GMP incubated for 30 mins by scintillation of proximity assay; settings: in the assay text read “[3H]-cAMP into [3H]-AMP” for “[3H]-cGMP into [3H]-GMP”
Method in brief: (§1)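 Scintillation proximity assay of [3H]-cAMP or [3H]-cGMP hydrolysis to [3H]-AMP or [3H]-GMP. Enzyme was diluted to 1–2 nM in 50 mM Tris pH 7.5, 8.3 mM MgCl2 and 1.7 mM EGTA. Reaction was started by adding enzyme, test solution and radiolabelled substrate, then incubated at 30 °C for 30 min and stopped with SPA beads. Run in duplicate.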

Mus musculus [2] = assay: Antiinflammatory activity against PMA-induced ICR mouse ear oedema model assessed as reduction in ear swelling at 1 mg/ear topically administered and measured after 4 hrs; type: functional
Method in brief: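 Male ICR mice, 8 weeks old. The sample was applied topically to the right ear at 1.0 mg/ear in ethanol before PMA. After 4 h the mice were killed by cervical dislocation and both ears were measured with a micrometer. Oedema was the thickness difference between the ears; inhibition was the percent reduction versus the model group.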

Homo sapiens [3] = species: Homo sapiens; assay: Selectivity index, ratio of IC50 for PDE1A (unknown origin) to IC50 for PDE4B (unknown origin)
Homo sapiens [4] = species: Homo sapiens; assay: Selectivity index, ratio of IC50 for PDE1B (unknown origin) to IC50 for PDE4B (unknown origin)
Homo sapiens [5] = species: Homo sapiens; assay: Selectivity index, ratio of IC50 for PDE1C (unknown origin) to IC50 for PDE4B (unknown origin)
Homo sapiens [6] = species: Homo sapiens; assay: Selectivity index, ratio of IC50 for PDE2A (unknown origin) to IC50 for PDE4B (unknown origin)
Homo sapiens [7] = species: Homo sapiens; assay: Selectivity index, ratio of IC50 for PDE3A (unknown origin) to IC50 for PDE4B (unknown origin)
Homo sapiens [8] = species: Homo sapiens; assay: Selectivity index, ratio of IC50 for PDE3B (unknown origin) to IC50 for PDE4B (unknown origin)
Homo sapiens [9] = species: Homo sapiens; assay: Selectivity index, ratio of IC50 for PDE5A (unknown origin) to IC50 for PDE4B (unknown origin)
Homo sapiens [10] = species: Homo sapiens; assay: Selectivity index, ratio of IC50 for PDE7A (unknown origin) to IC50 for PDE4B (unknown origin)
Homo sapiens [11] = species: Homo sapiens; assay: Selectivity index, ratio of IC50 for PDE10A (unknown origin) to IC50 for PDE4B (unknown origin)
Mus musculus [12] = assay: Antiinflammatory activity against calcipotriol-induced atopic dermatitis mouse model assessed as swelling inhibition by measuring thickness of left ear at 30 mg/kg for 14 days (RVB = 0.26 +/- 0.01 mm); type: functional; settings: time 14 day
Method in brief: (§2)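 Ointment was applied to the dorsal side of the left ear twice daily (30 mg/kg) for 14 days; the normal group received ethanol. On day 17 the mice were anaesthetized with 10% chloral hydrate and ear thickness was measured with a micrometer. Percent inhibition of the inflammatory reaction was calculated against untreated animals.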

Mus musculus [13] = assay: Antiinflammatory activity against calcipotriol-induced atopic dermatitis mouse model assessed as swelling inhibition by measuring thickness of right ear at 30 mg/kg for 14 days (RVB = 0.55 +/- 0.06 mm); type: functional; settings: time 14 day; method in brief: as §2
Mus musculus [14] = assay: Antiinflammatory activity against calcipotriol-induced atopic dermatitis mouse model assessed as swelling inhibition at 30 mg/kg for 14 days; type: functional; set-up: scale not given: the % may be the effect or the level left; settings: time 14 day; method in brief: as §2
[15] = Phototoxicity in albino guinea pig assessed as infiltration of inflammatory cells at 10 mg/kg topical treatment irradiated with 4.2 mw/cm2 UVA for 40 mins and measured after 24 hrs day of light irradiation by H and E staining based microscopic analysis; type: organism-based, Cavia porcellus; settings: in vivo, topical_or_ocular, in the assay text read “72 hrs” for “24 hrs”
Method in brief: (§3)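 Albino guinea pigs (250–300 g) were randomized into 5 groups. Four 2 cm × 2 cm depilated areas beside the spine were prepared 24 h before dosing, and 0.2 mL of test substance was applied. Animals were restrained and exposed to UVA for 40 min. Erythema, eschar and oedema were scored visually at 1, 24, 48 and 72 h. Skin taken at 72 h was formalin-fixed, H&E-stained and read by a pathologist.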

[16] = Phototoxicity in albino guinea pig assessed as necrosis at 10 mg/kg topical treatment irradiated with 4.2 mw/cm2 UVA for 40 mins and measured after 24 hrs day of light irradiation by H and E staining based microscopic analysis; type: organism-based, Cavia porcellus; settings: in vivo, topical_or_ocular, in the assay text read “72 hrs” for “24 hrs”; method in brief: as §3
[17] = target: Dual specificity calcium/calmodulin-dependent 3',5'-cyclic nucleotide phosphodiesterase 1A (Homo sapiens, UniProt P54750); assay: Inhibition of PDE1A (unknown origin); method in brief: as §1
[18] = target: Dual specificity calcium/calmodulin-dependent 3',5'-cyclic nucleotide phosphodiesterase 1B (Homo sapiens, UniProt Q01064); assay: Inhibition of PDE1B (unknown origin); method in brief: as §1
[19] = target: Dual specificity calcium/calmodulin-dependent 3',5'-cyclic nucleotide phosphodiesterase 1C (Homo sapiens, UniProt Q14123); assay: Inhibition of PDE1C (unknown origin)
Method in brief: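 For PDE1A, PDE1B and PDE1C, the reaction buffer was also supplemented with 0.2 mM CaCl2 and […]. Otherwise the same SPA run as the other PDEs: [3H]-nucleotide hydrolysis at 30 °C for 30 min, in duplicate.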

[20] = target: cGMP-dependent 3',5'-cyclic phosphodiesterase (Homo sapiens, UniProt O00408); assay: Inhibition of PDE2A (unknown origin); method in brief: as §1
[21] = target: cGMP-inhibited 3',5'-cyclic phosphodiesterase 3A (Homo sapiens, UniProt Q14432); assay: Inhibition of PDE3A (unknown origin); method in brief: as §1
[22] = target: cGMP-inhibited 3',5'-cyclic phosphodiesterase 3B (Homo sapiens, UniProt Q13370); assay: Inhibition of PDE3B (unknown origin); method in brief: as §1
[23] = target: T1, 3',5'-cyclic-AMP phosphodiesterase 4B; assay: Inhibition of PDE4B (unknown origin); method in brief: as §1
[24] = target: cGMP-specific 3',5'-cyclic phosphodiesterase (Homo sapiens, UniProt O76074); assay: Inhibition of PDE5A (unknown origin); method in brief: as §1
[25] = target: High affinity 3',5'-cyclic-AMP phosphodiesterase 7A (Homo sapiens, UniProt Q13946); assay: Inhibition of PDE7A (unknown origin); method in brief: as §1
[26] = target: cAMP and cAMP-inhibited cGMP 3',5'-cyclic phosphodiesterase 10A (Homo sapiens, UniProt Q9Y233); assay: Inhibition of PDE10A (unknown origin); method in brief: as §1
[27] = Phototoxicity in albino guinea pig assessed as erythema and edema topical treatment irradiated with 4.2 mw/cm2 UVA for 40 mins and measured after 24 hrs day of light irradiation by H and E staining based microscopic analysis; set-up: species or system Cavia porcellus; settings: topical_or_ocular; method in brief: as §3
[28] = Phototoxicity in albino guinea pig assessed as erythema and edema topical treatment irradiated with 4.2 mw/cm2 UVA for 40 mins and measured after 72 hrs day of light irradiation by H and E staining based microscopic analysis; set-up: species or system Cavia porcellus; settings: topical_or_ocular; method in brief: as §3

T1 sequence (Q07343 whole entry): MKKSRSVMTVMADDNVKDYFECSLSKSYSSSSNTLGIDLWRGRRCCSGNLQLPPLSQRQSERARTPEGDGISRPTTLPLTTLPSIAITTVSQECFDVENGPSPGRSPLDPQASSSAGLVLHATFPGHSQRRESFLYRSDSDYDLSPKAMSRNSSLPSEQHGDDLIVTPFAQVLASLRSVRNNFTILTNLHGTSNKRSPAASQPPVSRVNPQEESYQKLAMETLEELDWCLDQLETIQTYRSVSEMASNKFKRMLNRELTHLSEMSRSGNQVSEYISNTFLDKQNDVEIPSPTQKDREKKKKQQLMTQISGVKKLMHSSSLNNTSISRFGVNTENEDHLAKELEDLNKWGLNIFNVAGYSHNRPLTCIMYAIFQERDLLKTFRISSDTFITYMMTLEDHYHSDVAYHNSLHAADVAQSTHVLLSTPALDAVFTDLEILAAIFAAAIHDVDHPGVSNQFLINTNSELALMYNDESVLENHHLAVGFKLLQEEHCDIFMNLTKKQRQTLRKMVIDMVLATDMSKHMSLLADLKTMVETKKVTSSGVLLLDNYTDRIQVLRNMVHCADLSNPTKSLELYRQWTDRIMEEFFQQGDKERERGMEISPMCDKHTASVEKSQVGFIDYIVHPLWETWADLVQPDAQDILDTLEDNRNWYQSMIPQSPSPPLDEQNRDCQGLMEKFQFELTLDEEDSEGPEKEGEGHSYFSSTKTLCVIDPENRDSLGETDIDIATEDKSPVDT
Dual specificity calcium/calmodulin-dependent 3',5'-cyclic nucleotide phosphodiesterase 1C, sequence (Q14123 whole entry): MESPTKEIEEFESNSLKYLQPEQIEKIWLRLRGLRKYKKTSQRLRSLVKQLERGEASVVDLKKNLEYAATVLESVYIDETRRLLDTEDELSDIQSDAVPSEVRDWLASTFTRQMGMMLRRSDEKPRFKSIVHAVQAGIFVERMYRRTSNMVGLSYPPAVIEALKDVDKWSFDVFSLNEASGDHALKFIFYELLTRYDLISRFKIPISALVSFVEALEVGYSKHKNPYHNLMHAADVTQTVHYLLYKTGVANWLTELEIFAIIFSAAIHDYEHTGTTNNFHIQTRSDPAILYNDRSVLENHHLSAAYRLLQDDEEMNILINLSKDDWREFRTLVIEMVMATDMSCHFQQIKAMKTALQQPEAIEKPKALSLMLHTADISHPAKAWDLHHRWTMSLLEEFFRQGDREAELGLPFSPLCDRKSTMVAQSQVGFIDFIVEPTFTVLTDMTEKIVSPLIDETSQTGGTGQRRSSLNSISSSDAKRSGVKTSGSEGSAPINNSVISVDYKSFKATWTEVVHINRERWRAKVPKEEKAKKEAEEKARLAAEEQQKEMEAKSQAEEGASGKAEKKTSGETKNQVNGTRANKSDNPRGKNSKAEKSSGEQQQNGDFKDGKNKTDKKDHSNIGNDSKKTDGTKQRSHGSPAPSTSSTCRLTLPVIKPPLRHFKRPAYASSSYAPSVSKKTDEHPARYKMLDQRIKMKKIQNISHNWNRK
cAMP and cAMP-inhibited cGMP 3',5'-cyclic phosphodiesterase 10A, sequence (Q9Y233 whole entry): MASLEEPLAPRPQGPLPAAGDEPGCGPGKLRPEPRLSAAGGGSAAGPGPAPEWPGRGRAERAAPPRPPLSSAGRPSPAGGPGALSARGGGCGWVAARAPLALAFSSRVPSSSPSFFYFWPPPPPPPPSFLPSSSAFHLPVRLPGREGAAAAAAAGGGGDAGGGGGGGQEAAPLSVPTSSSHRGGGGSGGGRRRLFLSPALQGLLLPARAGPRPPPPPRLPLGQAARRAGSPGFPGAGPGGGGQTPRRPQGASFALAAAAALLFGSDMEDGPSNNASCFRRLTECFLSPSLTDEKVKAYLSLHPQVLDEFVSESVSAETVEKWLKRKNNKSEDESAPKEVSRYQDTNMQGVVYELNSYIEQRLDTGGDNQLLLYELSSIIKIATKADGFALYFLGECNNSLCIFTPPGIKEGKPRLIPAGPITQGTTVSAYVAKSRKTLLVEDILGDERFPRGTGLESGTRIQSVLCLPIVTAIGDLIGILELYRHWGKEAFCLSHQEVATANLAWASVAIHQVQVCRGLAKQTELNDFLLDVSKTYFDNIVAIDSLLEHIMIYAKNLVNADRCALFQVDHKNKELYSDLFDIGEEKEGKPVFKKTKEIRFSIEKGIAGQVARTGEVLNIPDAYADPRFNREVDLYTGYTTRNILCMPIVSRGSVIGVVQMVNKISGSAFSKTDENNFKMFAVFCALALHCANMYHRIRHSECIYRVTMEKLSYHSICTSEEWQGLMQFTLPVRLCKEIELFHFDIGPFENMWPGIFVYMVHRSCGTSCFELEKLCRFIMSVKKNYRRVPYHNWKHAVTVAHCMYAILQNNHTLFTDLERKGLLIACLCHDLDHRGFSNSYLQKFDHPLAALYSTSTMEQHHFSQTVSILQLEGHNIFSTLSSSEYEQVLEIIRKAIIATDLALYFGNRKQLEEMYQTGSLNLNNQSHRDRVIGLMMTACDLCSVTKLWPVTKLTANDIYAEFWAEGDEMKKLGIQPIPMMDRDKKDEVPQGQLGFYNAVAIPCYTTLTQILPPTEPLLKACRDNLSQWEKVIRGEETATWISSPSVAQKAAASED
cGMP-inhibited 3',5'-cyclic phosphodiesterase 3B, sequence (Q13370 whole entry): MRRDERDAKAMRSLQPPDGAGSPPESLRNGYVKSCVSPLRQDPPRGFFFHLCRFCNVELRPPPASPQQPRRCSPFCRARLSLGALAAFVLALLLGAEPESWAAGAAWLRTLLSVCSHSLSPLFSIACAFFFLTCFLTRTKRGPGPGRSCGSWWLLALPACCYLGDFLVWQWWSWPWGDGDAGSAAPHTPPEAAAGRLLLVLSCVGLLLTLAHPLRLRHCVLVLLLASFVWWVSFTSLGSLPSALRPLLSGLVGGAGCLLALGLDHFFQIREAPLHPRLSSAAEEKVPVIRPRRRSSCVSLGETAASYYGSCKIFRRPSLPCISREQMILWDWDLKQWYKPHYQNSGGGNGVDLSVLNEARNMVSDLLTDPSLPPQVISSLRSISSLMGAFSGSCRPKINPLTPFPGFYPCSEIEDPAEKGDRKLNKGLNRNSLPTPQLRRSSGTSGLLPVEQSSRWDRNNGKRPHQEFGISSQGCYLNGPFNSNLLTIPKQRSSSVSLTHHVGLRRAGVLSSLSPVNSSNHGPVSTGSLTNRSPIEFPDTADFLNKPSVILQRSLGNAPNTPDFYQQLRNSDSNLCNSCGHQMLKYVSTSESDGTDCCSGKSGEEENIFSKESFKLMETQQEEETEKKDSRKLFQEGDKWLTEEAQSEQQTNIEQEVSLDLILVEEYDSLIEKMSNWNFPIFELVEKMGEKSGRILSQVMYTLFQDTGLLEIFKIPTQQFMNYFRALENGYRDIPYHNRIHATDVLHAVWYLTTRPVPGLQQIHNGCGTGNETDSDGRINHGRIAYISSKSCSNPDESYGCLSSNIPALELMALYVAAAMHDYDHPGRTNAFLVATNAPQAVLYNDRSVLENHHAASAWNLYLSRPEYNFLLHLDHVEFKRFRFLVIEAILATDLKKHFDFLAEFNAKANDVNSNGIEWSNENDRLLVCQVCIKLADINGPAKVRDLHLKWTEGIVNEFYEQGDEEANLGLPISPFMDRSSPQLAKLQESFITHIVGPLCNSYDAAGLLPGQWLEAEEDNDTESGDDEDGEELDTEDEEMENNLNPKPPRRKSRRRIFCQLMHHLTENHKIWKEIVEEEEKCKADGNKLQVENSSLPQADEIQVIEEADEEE
Dual specificity calcium/calmodulin-dependent 3',5'-cyclic nucleotide phosphodiesterase 1A, sequence (P54750 whole entry): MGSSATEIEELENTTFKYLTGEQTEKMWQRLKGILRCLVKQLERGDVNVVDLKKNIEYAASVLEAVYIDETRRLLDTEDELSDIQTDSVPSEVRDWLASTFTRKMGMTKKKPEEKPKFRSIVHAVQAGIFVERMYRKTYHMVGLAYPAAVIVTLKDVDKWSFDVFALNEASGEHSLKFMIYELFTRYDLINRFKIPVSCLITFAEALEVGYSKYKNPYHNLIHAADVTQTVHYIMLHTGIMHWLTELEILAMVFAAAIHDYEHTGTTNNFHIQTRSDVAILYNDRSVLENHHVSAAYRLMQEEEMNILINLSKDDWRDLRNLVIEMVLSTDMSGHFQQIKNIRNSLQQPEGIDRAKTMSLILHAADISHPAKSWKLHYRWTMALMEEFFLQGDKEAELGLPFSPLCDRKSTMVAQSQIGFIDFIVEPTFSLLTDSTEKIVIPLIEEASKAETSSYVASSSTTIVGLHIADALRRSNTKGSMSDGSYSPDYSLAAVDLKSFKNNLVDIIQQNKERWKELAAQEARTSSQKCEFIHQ
cGMP-dependent 3',5'-cyclic phosphodiesterase, sequence (O00408 whole entry): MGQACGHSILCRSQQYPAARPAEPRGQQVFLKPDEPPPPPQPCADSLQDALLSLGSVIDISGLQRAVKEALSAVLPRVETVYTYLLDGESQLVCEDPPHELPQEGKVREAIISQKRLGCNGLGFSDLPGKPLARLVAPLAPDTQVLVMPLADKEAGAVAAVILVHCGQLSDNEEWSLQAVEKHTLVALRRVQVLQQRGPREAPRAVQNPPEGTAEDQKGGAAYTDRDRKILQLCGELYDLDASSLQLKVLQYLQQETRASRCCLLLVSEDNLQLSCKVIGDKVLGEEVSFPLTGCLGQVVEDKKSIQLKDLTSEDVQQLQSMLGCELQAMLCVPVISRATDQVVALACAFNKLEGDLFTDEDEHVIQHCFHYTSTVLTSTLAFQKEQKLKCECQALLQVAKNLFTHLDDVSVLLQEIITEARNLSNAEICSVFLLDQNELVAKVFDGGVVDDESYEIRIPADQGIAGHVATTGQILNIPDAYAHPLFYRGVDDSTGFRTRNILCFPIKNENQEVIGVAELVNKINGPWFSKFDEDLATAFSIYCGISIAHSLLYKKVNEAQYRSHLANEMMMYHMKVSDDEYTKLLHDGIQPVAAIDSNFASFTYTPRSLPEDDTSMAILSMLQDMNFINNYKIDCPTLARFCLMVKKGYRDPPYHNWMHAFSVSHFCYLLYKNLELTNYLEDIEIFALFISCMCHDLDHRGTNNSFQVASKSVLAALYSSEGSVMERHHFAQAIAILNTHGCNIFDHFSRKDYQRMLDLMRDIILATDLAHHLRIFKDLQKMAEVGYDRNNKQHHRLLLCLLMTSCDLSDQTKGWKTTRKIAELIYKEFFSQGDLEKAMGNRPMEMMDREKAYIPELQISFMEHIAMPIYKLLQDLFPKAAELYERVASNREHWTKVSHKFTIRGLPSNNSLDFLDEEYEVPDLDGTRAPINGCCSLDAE

IC50 [1]: 0.0572 µM
Ratio IC50 (Homo sapiens [3]): 85
Ratio IC50 (Homo sapiens [4]): 271
Ratio IC50 (Homo sapiens [5]): 1080
Ratio IC50 (Homo sapiens [6]): 55
Ratio IC50 (Homo sapiens [7]): 970
Ratio IC50 (Homo sapiens [8]): 891
Ratio IC50 (Homo sapiens [9]): 850
Ratio IC50 (Homo sapiens [10]): 31
Ratio IC50 (Homo sapiens [11]): 1480
IC50 [17]: 5.6 µM
IC50 [18]: 17.9 µM
IC50 [19]: 71 µM
IC50 [20]: 3.63 µM
IC50 [21]: 64 µM
IC50 [22]: 58.8 µM
IC50 [23]: 0.07 µM
IC50 [24]: 56.1 µM
IC50 [25]: 2.03 µM
IC50 [26]: 97.6 µM
SMILES: N#Cc1ccc(Oc2ccc3c(c2)COB3O)cc1 [CRISABOROLE]
inhibition (INH) (Mus musculus [2]): 43.55%
Activity (Mus musculus [12]): 0.29 mm
Activity (Mus musculus [13]): 0.37 mm
Activity (Mus musculus [14]): 32.5%
Activity [15]: Non-Toxic
Activity [16]: Non-Toxic

SMILES: COc1c2occc2cc2ccc(=O)oc12 [METHOXSALEN]
Activity [27]: Toxic
Activity [28]: Non-Toxic
Activity [15]: Toxic
Activity [16]: Toxic
